The test system of one assay is J774. As to the kind of experiment: Antiproliferative activity against mouse J774 cells assessed as reduction of cell growth after 72 hrs by MTT method. It is filed as cell-based. The settings on record: J774, 72 h. Put shortly:
(§1)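 Cells (3.4 × 10^4) seeded in 96-well plates, left to adhere 2 h at 37 °C in 5% CO2. Medium replaced with fresh medium, then 1:4 serial dilutions of compound added. Incubation 72 h. MTT (5 mg/mL stock) added for 3 h. Crystals dissolved in 50% DMF/20% SDS, pH 4.5, and OD read at 620 nm. % dead cells = 100 − (OD treated/OD control)×100. IC50 taken versus control.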
(In general: Formazan colour is commonly taken as a measure of viable cells.)

For the next assay, the system named is WEHI-164. As to the kind of experiment: Antiproliferative activity against mouse WEHI164 cells assessed as reduction of cell growth after 72 hrs by MTT method. The class given is functional, cell-based. As to conditions: WEHI-164, 72 h. In outline: as §1
In the next assay the test system is HEK293. In words: Antiproliferative activity against HEK293 cells assessed as reduction of cell growth after 72 hrs by MTT method. It is filed as cell-based. As to conditions: Homo sapiens, HEK293, 72 h. Put shortly: as §1

The results in this text go back to ChEMBL document CHEMBL1155685, “Antiproliferative triterpene saponins from Trevesia palmata” (J Nat Prod, 2000).

Molecules are shown by their SMILES.

One may read the IC50 as the midpoint of a concentration-inhibition curve. Regarding `C[C@@H]1O[C@@H](O[C@H]2[C@H](O)[C@@H](O)[C@H](OC[C@H]3O[C@@H](OC(=O)[C@]45CCC(C)(C)C[C@H]4C4=CC[C@@H]6[C@@]7(C)CC[C@H](O[C@@H]8OC[C@H](O)[C@H](O)[C@H]8O[C@@H]8O[C@H](C)[C@@H](O)[C@H](O)[C@H]8O)[C@@](C)(CO)[C@@H]7CC[C@@]6(C)[C@]4(C)CC5)[C@H](O)[C@@H](O)[C@@H]3O)O[C@@H]2CO)[C@H](O)[C@H](O)[C@H]1O`, the results for the IC50 with J774 and in the assay on WEHI-164 were 460 nM and 1900 nM, respectively.

For the molecule `C[C@@H]1O[C@@H](O[C@H]2[C@H](O)[C@@H](O)[C@H](OC[C@H]3O[C@@H](OC(=O)[C@]45CCC(C)(C)C[C@H]4C4=CC[C@@H]6[C@@]7(C)CC[C@H](O[C@@H]8OC[C@H](O)[C@H](O)[C@H]8O[C@@H]8O[C@@H](C)[C@H](O)[C@@H](O[C@@H]9O[C@H](CO)[C@@H](O)[C@H](O)[C@H]9O)[C@H]8O)C(C)(C)[C@@H]7CC[C@@]6(C)[C@]4(C)CC5)[C@H](O)[C@@H](O)[C@@H]3O)O[C@@H]2CO)[C@H](O)[C@H](O)[C@H]1O`, the IC50 in the assay on HEK293 was 520 nM; with WEHI-164, 1800 nM.

For the molecule `C[C@@H]1O[C@@H](O[C@H]2[C@H](O)[C@@H](O)[C@H](OC[C@H]3O[C@@H](OC(=O)[C@]45CCC(C)(C)C[C@H]4C4=CC[C@@H]6[C@@]7(C)CC[C@H](O[C@@H]8OC[C@H](O)[C@H](O)[C@H]8O[C@@H]8O[C@@H](C)[C@H](O)[C@@H](O[C@@H]9O[C@H](CO)[C@@H](O)[C@H](O)[C@H]9O)[C@H]8O)C(C)(C)[C@@H]7CC[C@@]6(C)[C@]4(C)C[C@H]5O)[C@H](O)[C@@H](O)[C@@H]3O)O[C@@H]2CO)[C@H](O)[C@H](O)[C@H]1O`, the IC50 with J774 was 110 nM; with HEK293, 150 nM; with WEHI-164, 240 nM.

For `C[C@@H]1O[C@@H](O[C@H]2[C@H](O[C@H]3CC[C@]4(C)[C@H]5CC=C6[C@@H]7CC(C)(C)CC[C@]7(C(=O)O[C@@H]7O[C@H](CO[C@@H]8O[C@H](CO)[C@@H](O[C@@H]9O[C@@H](C)[C@H](O)[C@@H](O)[C@H]9O)[C@H](O)[C@H]8O)[C@@H](O)[C@H](O)[C@H]7O)CC[C@@]6(C)[C@]5(C)CC[C@H]4C3(C)C)OC[C@H](O)[C@@H]2O)[C@H](O)[C@H](O)[C@H]1O` [HEDERASAPONIN B], the values for the IC50 in the assay on J774 and in the assay with WEHI-164 were 60 nM and 600 nM, respectively.

`C[C@@H]1O[C@@H](O[C@H]2[C@H](O)[C@@H](O)[C@H](OC[C@H]3O[C@@H](OC(=O)[C@]45CCC(C)(C)C[C@H]4C4=CC[C@@H]6[C@@]7(C)CC[C@H](O[C@@H]8OC[C@H](O)[C@H](O)[C@H]8O[C@@H]8O[C@H](C)[C@@H](O)[C@H](O)[C@H]8O)C(C)(C)[C@@H]7CC[C@@]6(C)[C@]4(C)CC5)[C@H](O)[C@@H](O)[C@@H]3O)O[C@@H]2CO)[C@H](O)[C@H](O)[C@H]1O`: the IC50 is 100 nM with J774 and 200 nM in the assay on HEK293.

For `C[C@@H]1O[C@@H](O[C@H]2[C@H](O[C@H]3CC[C@@]4(C)[C@@H](CC[C@]5(C)[C@@H]4CC=C4[C@@H]6CC(C)(C)CC[C@]6(C(=O)O)CC[C@]45C)[C@]3(C)CO)OC[C@H](O)[C@@H]2O)[C@H](O)[C@H](O[C@@H]2O[C@H](CO)[C@@H](O)[C@H](O)[C@H]2O)[C@H]1O`, the IC50 in the assay with J774 was 70 nM.

Regarding `Sc1ncnc2nc[nH]c12` [MERCAPTOPURINE ANHYDROUS], the IC50 in the assay with J774 was 3 nM; with WEHI-164, 17 nM.

As for `C[C@@H]1O[C@@H](O[C@H]2[C@H](O)[C@@H](O[C@@H]3O[C@H](CO)[C@@H](O)[C@H](O)[C@H]3O)[C@H](OC[C@H]3O[C@@H](OC(=O)[C@]45CCC(C)(C)C[C@H]4C4=CC[C@@H]6[C@@]7(C)CC[C@H](O[C@@H]8OC[C@H](O)[C@H](O)[C@H]8O[C@@H]8O[C@@H](C)[C@H](O)[C@@H](O[C@@H]9O[C@H](CO)[C@@H](O)[C@H](O)[C@H]9O)[C@H]8O)[C@@](C)(CO)[C@@H]7CC[C@@]6(C)[C@]4(C)CC5)[C@H](O)[C@@H](O)[C@@H]3O)O[C@@H]2C)[C@H](O)[C@H](O)[C@H]1O`, the IC50 was 100 nM in the assay on J774, 320 nM in the assay with HEK293 and 260 nM with WEHI-164.

Consider `C[C@@H]1O[C@@H](O[C@H]2[C@H](O[C@H]3CC[C@]4(C)[C@H]5CC=C6[C@@H]7CC(C)(C)CC[C@]7(C(=O)O)[C@H](O)C[C@@]6(C)[C@]5(C)CC[C@H]4C3(C)C)OC[C@H](O)[C@@H]2O)[C@H](O)[C@H](O[C@@H]2O[C@H](CO)[C@@H](O)[C@H](O)[C@H]2O)[C@H]1O`, for which the IC50 in the assay with J774 was found to be 190 nM.

In the case of `C[C@@H]1O[C@@H](O[C@H]2[C@H](O[C@H]3CC[C@]4(C)[C@H]5CC=C6[C@@H]7CC(C)(C)CC[C@]7(C(=O)O[C@@H]7O[C@H](CO[C@@H]8O[C@H](CO)[C@@H](O[C@@H]9O[C@@H](C)[C@H](O)[C@@H](O[C@@H]%10O[C@H](CO)[C@@H](O)[C@H](O)[C@H]%10O)[C@H]9O)[C@H](O)[C@H]8O)[C@@H](O)[C@H](O)[C@H]7O)CC[C@@]6(C)[C@]5(C)CC[C@H]4C3(C)C)OC[C@H](O)[C@@H]2O)[C@H](O)[C@H](O[C@@H]2O[C@H](CO)[C@@H](O)[C@H](O)[C@H]2O)[C@H]1O`, the results for the IC50 in the assay with J774 and with HEK293 were 180 nM and 170 nM, respectively.
